From ChEMBL document CHEMBL1140925, “Nuclear factor-kappaB mediated inhibition of cytokine production by imidazoline scaffolds” (J Med Chem, 2009)
Active and inactive are the calls of the source. The rule behind the calls is not given here.

Assays:
[1] = system: HeLa; test: Induction of NF-kappaB-mediated transcription expressed in human HeLa cells at 20 uM by luciferase reporter gene assay; type: cell-based
Outline: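 Stably integrated NF-κB-luc HeLa cells, hygromycin-selected, were exposed to 20 µM imidazoline without TNF-α activation. Firefly luciferase was read after 8 h, and signal was normalized to the TNF-α activation control.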

[2] = system: Blood; test: Antiinflammatory activity in human whole blood assessed as inhibition of IL-1-beta-induced IL6 production preincubated 2 hrs before addition of IL1-beta measured after 18 hrs by ELISA; type: functional, tissue-based
Outline: (§1)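 Human blood from donors with white count in the normal range, diluted 1:10 in RPMI-1640 with 10% FBS, penicillin and streptomycin. Aliquots were preincubated with vehicle (0.1% DMSO final) or compound at 10, 3, 1, 0.3 or 0.1 µM final for 2 h at 37 °C, 5% CO2. IL-1β (200 U/mL) was then added for 18 h, and plasma was collected and frozen. Cytokine was measured by ELISA.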

[3] = system: Blood; test: Antiinflammatory activity in human whole blood assessed as inhibition of IL-1-beta-induced TNFalpha production preincubated 2 hrs before addition of IL1-beta measured after 18 hrs by ELISA; type: functional, tissue-based; outline: as §1
[4] = system: HeLa; test: (§2) Inhibition of TNF-alpha-induced NF-kappaB-mediated transcription expressed in human HeLa cells preincubated for 30 mins before addition of TNFalpha measured after 8 hrs by luciferase reporter gene assay; type: cell-based
Outline: (§3)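 HeLa/NF-κB-luc cells (5.0 × 10⁵ cells/mL) were grown 24 h, then switched to serum-free DMEM. They were pretreated 30 min at 37 °C with 0.05–20 µM imidazoline (1% DMSO vehicle), then stimulated with 25 ng/mL TNF-α for 8 h. Steady-Glo luminescence was normalized to TNF-α activation, and EC50 was taken from a variable-slope sigmoidal fit. Values are the mean of two independent experiments.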

[5] = as §2; type: cell-based; outline: as §3
[6] = system: HeLa; test: Inhibition of TNF-alpha-induced NF-kappaB-mediated transcription expressed in human HeLa cells co-transfected with renilla luciferase-TK gene preincubated for 30 mins before TNFalpha challenge measured after 8 hrs by dual-glo luciferase reporter gene assay; type: cell-based
Outline: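 HeLa cells were transiently cotransfected (lipofectamine 2000, 5–6 h) with 6×κB pNF-κB-luc and the pRL-TK Renilla control, then grown 24 h. They were pretreated 30 min with 0.312–20 µM (1% DMSO vehicle), then stimulated with 25 ng/mL TNF-α for 8 h at 37 °C. Dual-Glo firefly signal was normalized to Renilla luminescence.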

Question: For `c1ccc(Cn2c(-c3ccccc3)nc(-c3ccccc3)c2-c2ccccc2)cc1`, which Activity [1] is on record?
Answer: inactive

Question: And the Activity [2]?
Answer: Dose-dependent effect

Question: And the Activity [3]?
Answer: Dose-dependent effect

Question: What about the Activity [4] of the same molecule?
Answer: Dose-dependent effect

Question: And the logEC50 [4]?
Answer: 1.44

Question: And the EC50 [5]?
Answer: 27.7 µM

Question: Which IC50 [2] does the source give for `CCOC(=O)[C@]1(c2ccccc2)N=C(c2ccccc2)N(Cc2ccccc2)[C@@H]1c1ccccc1` [listing 1 of 2 here] here?
Answer: 0.2 µM

Question: What about the IC50 [3] of the same molecule?
Answer: 0.6 µM

Question: What about the EC50 [5] of the same molecule?
Answer: 1.6 µM

Question: Which results are given for `CCOC(=O)[C@@]1(c2ccccc2)N=C(c2ccccc2)N(Cc2ccccc2)[C@H]1c1ccccc1`?
Answer: Activity [1]: inactive; Activity [2]: Dose-dependent effect; IC50 ([2]; Homo sapiens, Blood): 0.583 µM; Activity [3]: Dose-dependent effect; IC50 ([3]; Homo sapiens, Blood): 0.7 µM; Activity [4]: Dose-dependent effect; logEC50 [4]: 0.469; EC50 [5]: 2.9 µM

Question: What does the source list for `CCOC(=O)[C@]1(c2ccccc2)N=C(c2ccccc2)N(Cc2ccccc2)[C@@H]1c1ccccc1` [listing 2 of 2 here]?
Answer: Activity [1]: inactive; Activity [2]: Dose-dependent effect; Activity [3]: Dose-dependent effect; Activity [4]: Dose-dependent effect; logEC50 [4]: 0.209

Question: Which results are given for `OC[C@]1(c2ccccc2)N=C(c2ccccc2)N(Cc2ccccc2)[C@@H]1c1ccccc1` (racemic)?
Answer: Activity [1]: inactive; Activity [2]: Dose-dependent effect; IC50 ([2]; Homo sapiens, Blood): > 20 µM; logIC50 [3]: 1.29; Activity [4]: Dose-dependent effect; EC50 [5]: > 20 µM

Question: Which results are given for `O=C(OCc1ccccc1)[C@]1(c2ccccc2)N=C(c2ccccc2)N(Cc2ccccc2)[C@@H]1c1ccccc1` (racemic)?
Answer: Activity [1]: inactive; Activity [2]: Dose-dependent effect; logIC50 [2]: 0.77; Activity [3]: Dose-dependent effect; logIC50 [3]: 0.51; IC50 ([3]; Homo sapiens, Blood): 3.2 µM; Activity [4]: Dose-dependent effect; logEC50 [4]: 0.54; EC50 [5]: 3.5 µM

Question: For `NC(=O)[C@]1(c2ccccc2)N=C(c2ccccc2)N(Cc2ccccc2)[C@@H]1c1ccccc1` (racemic), which Activity [1] is on record?
Answer: inactive

Question: And the Activity [2]?
Answer: Dose-dependent effect

Question: What about the logIC50 [2] of the same molecule?
Answer: 1.08

Question: What about the IC50 ([2]; Homo sapiens, Blood) of the same molecule?
Answer: 11.9 µM

Question: What about the logIC50 [3] of the same molecule?
Answer: 1.668

Question: What about the IC50 ([3]; Homo sapiens, Blood) of the same molecule?
Answer: > 20 µM

Question: What about the Activity [4] of the same molecule?
Answer: Dose-dependent effect

Question: What about the logEC50 [4] of the same molecule?
Answer: 1.55

Question: What about the EC50 [5] of the same molecule?
Answer: 26.2 µM

Question: Which results are given for `c1ccc(CN2C(c3ccccc3)=N[C@H](c3ccccc3)[C@H]2c2ccccc2)cc1` (racemic)?
Answer: Activity [1]: inactive; Activity [2]: Dose-dependent effect; IC50 ([2]; Homo sapiens, Blood): 2.47 µM; Activity [3]: Dose-dependent effect; logIC50 [3]: 0.39; Activity [4]: Dose-dependent effect; logEC50 [4]: 0.66; EC50 [5]: 4.59 µM

Question: For `c1ccc(CN2C(c3ccccc3)=N[C@@H](c3ccccc3)[C@H]2c2ccccc2)cc1` (racemic), which Activity [1] is on record?
Answer: inactive

Question: What about the Activity [2] of the same molecule?
Answer: Dose-dependent effect

Question: And the IC50 ([2]; Homo sapiens, Blood)?
Answer: 2.4 µM

Question: What about the Activity [3] of the same molecule?
Answer: Dose-dependent effect

Question: And the logIC50 [3]?
Answer: 0.38

Question: What about the Activity [4] of the same molecule?
Answer: Dose-dependent effect

Question: What about the logEC50 [4] of the same molecule?
Answer: 1.04

Question: And the EC50 [5]?
Answer: 11 µM

Question: With `COC(=O)[C@]1(c2ccccc2)N=C(c2ccccc2)N(Cc2ccccc2)[C@@H]1c1ccccc1` (racemic) as the molecule, how does the Activity [1] read?
Answer: inactive

Question: What about the Activity [2] of the same molecule?
Answer: Dose-dependent effect

Question: And the logIC50 [2]?
Answer: 0.446

Question: And the Activity [3]?
Answer: Dose-dependent effect

Question: And the logIC50 [3]?
Answer: 0.4761

Question: What about the IC50 ([3]; Homo sapiens, Blood) of the same molecule?
Answer: 2.79 µM

Question: What about the Activity [4] of the same molecule?
Answer: Dose-dependent effect

Question: What about the logEC50 [4] of the same molecule?
Answer: 0.87

Question: What about the EC50 [5] of the same molecule?
Answer: 7.47 µM

Question: Which Activity [1] does the source give for `CCOC(=O)[C@]1(c2ccccc2)N=C(c2ccccc2)N(Cc2ccccc2)[C@@H]1c1ccccc1` (racemic) here?
Answer: inactive

Question: And the Activity [2]?
Answer: Dose-dependent effect

Question: What about the logEC50 [6] of the same molecule?
Answer: 0.67

Question: What about the Activity [3] of the same molecule?
Answer: Dose-dependent effect

Question: What about the Activity [4] of the same molecule?
Answer: Dose-dependent effect

Question: And the logEC50 [4]?
Answer: 0.4

Question: With `O=C(O)[C@]1(c2ccccc2)N=C(c2ccccc2)N(Cc2ccccc2)[C@@H]1c1ccccc1` (racemic; 1) [listing 1 of 2 here] as the molecule, how does the IC50 ([2]; Homo sapiens, Blood) read?
Answer: > 20 µM

Question: And the IC50 ([3]; Homo sapiens, Blood)?
Answer: > 20 µM

Question: And the EC50 [5]?
Answer: 0.95 µM

Question: What does the source list for `O=C(O)[C@]1(c2ccccc2)N=C(c2ccccc2)N(Cc2ccccc2)[C@@H]1c1ccccc1` (racemic; 1) [listing 2 of 2 here]?
Answer: Activity [1]: inactive; Activity [2]: Dose-dependent effect; Activity [3]: Dose-dependent effect; Activity [4]: Dose-dependent effect

Question: For `O=C(O)[C@]1(c2ccccc2)N=C(c2ccccc2)N(Cc2ccccc2)[C@@H]1c1ccccc1` (racemic; 2), which Activity [1] is on record?
Answer: inactive

Question: And the Activity [4]?
Answer: inactive
